An excerpt weighted towards active compounds, which were near 1.1% of everything screened.
Furin inh: inhibitors of human furin; purified furin, fluorogenic substrate cleavage; inhibition, % at 20 µM or 30 µM; 220,000 tested, 0.061% active; AID 463115; in the data active = inhibition above about 25%
FXIa inh: factor XIa (human) inhibition. inhibition, % at 5 µM. P03951. purified FXIa, Boc-Glu-Ala-Arg-AMC fluorogenic substrate. 220,000 tested, 0.14% active;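 active = inhibition of at least 40%; inactive = inhibition below 40%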;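 also: fluorescence of freed AMC excited at 355 nm; 0% = enzyme without compound and 100% = no enzyme blank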
Target sequence (P03951 19-387 limits assumed): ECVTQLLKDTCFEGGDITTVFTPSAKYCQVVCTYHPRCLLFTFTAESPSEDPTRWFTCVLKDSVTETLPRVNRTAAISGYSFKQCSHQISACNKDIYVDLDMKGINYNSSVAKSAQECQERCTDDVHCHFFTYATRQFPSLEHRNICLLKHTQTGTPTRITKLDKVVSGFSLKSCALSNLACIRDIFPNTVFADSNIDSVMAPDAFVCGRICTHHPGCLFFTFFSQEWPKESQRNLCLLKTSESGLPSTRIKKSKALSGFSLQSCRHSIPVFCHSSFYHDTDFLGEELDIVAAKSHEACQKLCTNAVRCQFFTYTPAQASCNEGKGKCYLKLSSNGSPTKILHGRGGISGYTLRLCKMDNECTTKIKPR
Target sequence (P03951 388-625 limits assumed): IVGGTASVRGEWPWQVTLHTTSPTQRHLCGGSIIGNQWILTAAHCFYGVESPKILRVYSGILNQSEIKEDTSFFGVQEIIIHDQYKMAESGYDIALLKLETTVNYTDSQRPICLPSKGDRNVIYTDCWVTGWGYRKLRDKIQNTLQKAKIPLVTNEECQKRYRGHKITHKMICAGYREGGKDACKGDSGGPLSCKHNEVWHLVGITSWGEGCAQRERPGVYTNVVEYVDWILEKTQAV
thrombin 1536: thrombin (human) inhibition. alpha-thrombin, Boc-VPR-AMC fluorogenic substrate cleavage. inhibition, % at 5 µM. 220,000 tested, 0.26% active. AID 1046;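 active = inhibition at or above 40%; inactive = inhibition below 40%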;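 also: 0% = enzyme with no compound and 100% = wells without enzyme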
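Material: human alpha-thrombin protein. Incubation: reaction at ambient temperature. Technique: fluorescence of released AMC, ex 355 nm, em 460 nm. Control set: no-compound enzyme wells and no-enzyme blanks. Also added: Boc-VPR-AMC substrate, 15 µM final. Buffer or medium: pH 7.5 Tris (50 mM) with NaCl 150 mM, Tween 20 0.05%.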
FXIIa inh: blocks human coagulation factor XIIa protease activity; inhibition, % at 5 µM; 220,000 tested, 0.3% active; purified FXIIa, Boc-QGR-AMC fluorogenic substrate, 2 h; P00748; in the data active = inhibition above about 40%;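 also: 0% = enzyme with no compound and 100% = blank without enzyme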
hK5 inh: kallikrein 5 (human) inhibition; Q9Y337; recombinant hK5, fluorogenic AMC substrate cleavage; inhibition, % at 5 µM; 210,000 tested, 0.59% active; AID 873;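 active = inhibition of 40% or more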;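 also: 0% = enzyme controls without compound and 100% = no-enzyme blanks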
Numbers without * were called inactive.

Nn1c(SCC(=O)Nc2ccccc2F)nnc1-c1cccnc1 was read as Furin inh -20, FXIa inh -1, thrombin 1536 -4, FXIIa inh 6 and hK5 inh -10.
COc1ccc2nc3ccccc3nc2c1N was read as Furin inh 0, FXIa inh 29, thrombin 1536 15, FXIIa inh 44* and hK5 inh 19.
Screening O=C(CNC(=O)c1ccccc1)OCc1cc(=O)n2cc(Br)ccc2n1 returned Furin inh -15, FXIa inh 9, thrombin 1536 0, FXIIa inh 17 and hK5 inh -8.
For CCc1nnc(NC(=O)CCC(=O)N2CCCC2)s1 the results were Furin inh -21, FXIa inh -8, thrombin 1536 42*, FXIIa inh 28 and hK5 inh 54*.
For O=c1[nH]c2ccc(Cl)cc2c(-c2ccccc2)c1N1CCOCC1 the results were Furin inh -26, FXIa inh 13, thrombin 1536 43*, FXIIa inh 28 and hK5 inh 30.
CCc1nnc(NC(=O)CCC(=O)N2CCN(C3CCCCC3)CC2)s1 was read as Furin inh -26, FXIa inh 8, thrombin 1536 -1, FXIIa inh 15 and hK5 inh 3.
CC(C)(C)c1ccc(C(=O)Nc2ccc(NC(=O)c3ccco3)cc2)cc1 was read as Furin inh -30, FXIa inh 11, thrombin 1536 0, FXIIa inh 11 and hK5 inh 99*.
Screening COc1ccc(NC(=O)C2CCCN(S(=O)(=O)c3cccc4cccnc34)C2)c(OC)c1 (stereo not drawn) returned Furin inh -14, FXIa inh 13, thrombin 1536 21, FXIIa inh 33 and hK5 inh 113*.
For CCc1ccc(N(CC(=O)Nc2nc3ccc(C)cc3s2)S(=O)(=O)c2c(C)noc2C)cc1 the results were Furin inh -27, FXIa inh -7, thrombin 1536 -6, FXIIa inh -1 and hK5 inh -2.
`CCc1ccc(NC(=O)COC(=O)CCc2nc3cc(S(=O)(=O)N(CC)CC)ccc3n2C)cc1` gave Furin inh -10, FXIa inh 12, thrombin 1536 39, FXIIa inh 6 and hK5 inh 58*.
O=C(NCc1ccccc1)c1nc(-c2cccs2)no1 was read as Furin inh -18, FXIa inh 27, thrombin 1536 44*, FXIIa inh 26 and hK5 inh 12.
COc1ccc(C(=O)n2nc(-c3ccccc3)nc2N)cc1OC was read as Furin inh -13, FXIa inh 13, thrombin 1536 26, FXIIa inh 10 and hK5 inh 41*.
Screening Cc1ccc(O)c(-c2cc(-c3ccccc3C)[nH]n2)c1 returned Furin inh -14, FXIa inh 4, thrombin 1536 9, FXIIa inh 9 and hK5 inh 50*.
For CCSc1ccccc1C(=O)Nc1nncs1 the results were Furin inh 27*, FXIa inh 1, thrombin 1536 5, FXIIa inh 7 and hK5 inh 3.
`CC(O)CNC(=O)Cc1cc(=O)[nH]c(=O)[nH]1` (stereo not drawn) gave Furin inh -7, FXIa inh 5, thrombin 1536 4, FXIIa inh 18 and hK5 inh 5.
O=C(c1ccccc1)N1CCN(S(=O)(=O)c2ccccc2)CC1 was read as Furin inh -21, FXIa inh 0, thrombin 1536 0, FXIIa inh 9 and hK5 inh 0.
`CC(=O)c1c(C)nn(C(=O)c2cccs2)c1C` gave Furin inh -21, FXIa inh 8, thrombin 1536 10, FXIIa inh 15 and hK5 inh 56*.
CCOc1ccc(NC(=O)CCSc2nnc(C)s2)cc1 was read as Furin inh -30, FXIa inh 19, thrombin 1536 22, FXIIa inh 24 and hK5 inh 46*.
For COC(=O)c1ccccc1Oc1ccc(NC(=O)CCCl)cc1 the results were Furin inh -17, FXIa inh -11, thrombin 1536 2, FXIIa inh 5 and hK5 inh 7.
Screening Cc1ccccc1C(=O)NC(NC(=S)Nc1ccc(S(N)(=O)=O)cc1)C(Cl)(Cl)Cl (stereo not drawn) returned Furin inh 0, FXIa inh 3, thrombin 1536 -10, FXIIa inh 6 and hK5 inh -19.
`Cn1c(N)c(C#N)c2c(c1=S)COC(C)(C)C2` gave Furin inh -8, FXIa inh 0, thrombin 1536 -11, FXIIa inh 12 and hK5 inh -12.

From PubChem BioAssay
